Experimental data reported in ChEMBL document CHEMBL1130244, “Boron-containing polyamines as DNA targeting agents for neutron capture therapy of brain tumors: synthesis and biological evaluation” (J Med Chem, 1997).

Key:
[1] = Concentration required to produce a 50% reduction in the uptake of [3H]TdR, by F98 glioma cells; assay type: functional; conditions: Rattus norvegicus, F98, 24 h
Summary of the method: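 F98 rat glioma cells, 10 000/well, grown overnight at 37 °C in DMEM with 10% FBS, then 24 h with polyamine at 1–100 μM (0.1–10 μg/mL boron); medium replaced with compound-free medium, pulsed with 0.1 μCi [3H]TdR per well for 18–24 h, then harvested and counted. Six replicates per concentration; IC50 from cpm as % of untreated controls.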

Nucleic Acid = test: Binding of compound to calf thymus DNA was determined by an ethidium bromide displacement assay; assay type: nucleic-acid assay, Bos taurus
[2] = Actual boron concentration in media was determined by using direct current plasma atomic emission spectroscopy (DCP-AES) after 24 hr incubation
Rattus norvegicus = species on record: Rattus norvegicus; test: In vitro uptake of compound by F98 glioma cells was determined by measuring cellular boron content using direct current plasma atomic emission spectroscopy (DCP-AES) after 24 hr incubation

Compound | IC50 [1] [µM] | IC50 (Nucleic Acid) [µM] | Cmedia [2] | Concentration (Rattus norvegicus)
NCCCCNCCCN [SPERMIDINE] | > 100 | 175 |  | 
CCNCCCNCCCCNCCCNCC [BIS(ETHYL)SPERMINE] | > 100 |  |  | 
N[C@@H](Cc1ccc(B(O)O)cc1)C(=O)O |  |  | 50 ug of B/ml | 81 µg of B g-1
NCCCNCCCCNCCCN [SPERMINE] | > 100 | 17 |  | 
